Source: PubChem BioAssay (Johns Hopkins Ion Channel Center)
KCNK9 inh: inhibitors of human KCNK9 two-pore domain potassium channel; HEK293 KCNK9, FluxOR thallium flux fluorescence; hits give low values; B-score at 10 µM; actives 1.2% (n = 310,000); AID 488922;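 active = ratio B-score over 3 SD below the library mean, with starting fluorescence within 5 SD of its mean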;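 also: negative B-score means less thallium flux so channel inhibition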
hERG protect: hERG (human) protection from proarrhythmic block | Q12809 | CHO-hERG, FluxOR thallium flux, dofetilide IC70 present | activation (rescue from dofetilide block), less the hit threshold, % at 10 µM | actives 0.51% (n = 310,000) | AID 1511;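 active = activation above the mean of controls blocked by dofetilide plus 5 SD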;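 also: thallium influx through hERG after potassium depolarization seen as dye fluorescence rise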
KCNQ1 act: human KCNQ1 channel potentiation or activation. CHO-K1 KCNQ1, thallium flux FluxOR fluorescence; hits give high values. B-score at 10 µM. actives 0.35% (n = 310,000). AID 2648;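 active = fluorescence ratio B-score, a plate-corrected score, at least three library SD, with initial intensity B-score within 5 SD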
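Doses: Single concentration per compound, DMSO matched to controls | Test system: KCNQ1-transfected CHO-K1 cells | Timing: 90 min dye loading and 20 min compound exposure, both at room temperature | Measured by: Kinetic FluxOR thallium fluorescence, 10-s 1-Hz baseline, 110-s post-stimulus read | Medium: Assay buffer with matched DMSO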
Kir21 block: inhibitors of mouse Kir2.1 inward-rectifier potassium channel; P35561; HEK293-Kir2.1, FluxOR thallium flux fluorescence; hits give low values; B-score at 10 µM; actives 0.85% (n = 310,000); AID 1672;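 active = fluorescence ratio B-score at or below minus 3 SD of library scores, with starting-brightness B-score within 2 SD, cut at about -4.2 in these data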;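 also: channel flux triggered by added potassium and thallium sulfate stimulus; B-score of peak minus minimum fluorescence over baseline after thallium stimulus; more negative B-score means stronger Kir2.1 block with less thallium influx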
KCNQ1 inh: human KCNQ1 channel inhibition; P51787; CHO-K1 KCNQ1, FluxOR thallium flux fluorescence; hits give high values; B-score at 10 µM; actives 1.3% (n = 310,000); AID 2642;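 active = compounds whose thallium flux B-score, printed positive for inhibition, exceeds three library SD while starting fluorescence stays within three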;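 also: channel opened by potassium depolarization with thallium stimulus after 20 min compound exposure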
KCNK3 inh: human KCNK3 channel inhibition, primary screen; actives 0.84% (n = 340,000); CHO-KCNK3 thallium flux, FluxOR fluorescence; hits give low values; B-score at 10 µM; O14649;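 active = B-score under library mean minus 4 SD, starting fluorescence ratio at most library mean plus 5 SD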;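 also: more negative B-score means stronger inhibition of thallium flux through KCNK3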
Target sequence (O14649 whole entry, looked up): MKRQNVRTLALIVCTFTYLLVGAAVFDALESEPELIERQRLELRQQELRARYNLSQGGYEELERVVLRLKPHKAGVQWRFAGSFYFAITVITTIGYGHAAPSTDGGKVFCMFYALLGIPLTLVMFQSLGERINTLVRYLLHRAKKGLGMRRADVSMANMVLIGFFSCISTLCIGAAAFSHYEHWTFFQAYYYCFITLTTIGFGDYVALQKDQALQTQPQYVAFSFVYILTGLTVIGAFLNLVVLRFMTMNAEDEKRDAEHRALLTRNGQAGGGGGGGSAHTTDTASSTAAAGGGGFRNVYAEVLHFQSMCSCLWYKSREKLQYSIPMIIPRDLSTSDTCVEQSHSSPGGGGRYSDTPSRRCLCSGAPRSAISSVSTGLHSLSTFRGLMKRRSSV
KCNK9 inh conf: human KCNK9 inhibitor confirmation | actives 43% (n = 4,900) | HEK293 KCNK9 cells, FluxOR thallium flux fluorescence | shares compounds with KCNK9 inh | inhibition, % at 10 µM;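 active = thallium signal inhibited by more than 5 SD of the compound-free buffer control wells, on both duplicate plates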;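 also: 0% = assay buffer control wells without compound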
Kir2-1 spec: tests whether KCNK9 modulators also affect mouse Kir2.1; shares compounds with KCNK9 inh; Kir2.1 cells, FluxOR thallium flux fluorescence; inhibition, % at 10 µM; actives 4% (n = 4,900); AID 492993;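 active = thallium signal drop more than 5 SD beyond the mean of the no-compound control wells, seen in both duplicate plates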;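 also: signal is fluorescence rise after thallium addition divided by baseline fluorescence; plate controls were assay buffer only for no effect and full block by chlorpromazine control for full effect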
KCNK9 uninduced: second counter-screen for KCNK9 modulators: effect in non-induced cells | shares compounds with KCNK9 inh | non-induced KCNK9-HEK293, FluxOR thallium flux | inhibition, % at 10 µM | actives 40% (n = 4,900) | AID 492997;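 active = thallium signal drop beyond 5 SD of the untreated control mean, on both duplicate plates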;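 also: plate controls were buffer only IC0 wells for no effect and SID17386958 at its maximal inhibitory level for full effect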
KCNK3 inh conf: human KCNK3 channel inhibition, confirmation assay | shares compounds with KCNK3 inh | CHO-KCNK3 thallium flux, FluxOR fluorescence; 0% buffer, 100% carvedilol maximal block | ratio percent of control, % at 10 µM | actives 99% (n = 2,400) | AID 651638;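 active = ratio percent of control, averaged over triplicates, above buffer control mean plus 5 SD, cut at about 64% in these data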;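 also: ratio is the fluorescence rise from min to max over baseline after thallium stimulus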
KCNK3 uninduced: counter-screen for KCNK3 inhibitors: effect in non-induced cells | shares compounds with KCNK3 inh | non-induced KCNK3 parental cells, FluxOR thallium flux; hits give low values | thallium flux ratio (lower = more inhibition) at 10 µM | actives 40% (n = 2,400);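 active = thallium flux ratio, averaged over three wells, more than 5 SD below the buffer control mean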;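 also: host cells are CHO cells without KCNK3 induction; ratio is peak minus trough fluorescence over baseline then normalized to buffer controls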
Active calls of the source: *; i = inactive; · = no result given. Rows were chosen to be rich in hits. Some 3.7% of all compounds tested hit in one or more screens of this group.

SMILES	KCNK9 inh	hERG protect	KCNQ1 act	Kir21 block	KCNQ1 inh	KCNK3 inh	KCNK9 inh conf	Kir2-1 spec	KCNK9 uninduced	KCNK3 inh conf	KCNK3 uninduced
CCOC(=O)c1cnc2c(OC)cccc2c1N1CCN(c2ccccc2OC)CC1	i	-14	i	0.56	i	i	·	·	·	·	·
COc1ccccc1C1c2ccc3ccccc3c2Oc2ncn(CCCO)c(=N)c21 (stereo not drawn)	i	-14	i	-2.5	i	i	·	·	·	·	·
C=C(C)Cn1c(CCNC(=O)C(C)C)nc2ccccc21	i	-13	i	0	i	i	i	i	i	·	·
Cc1onc(-c2ccccc2Cl)c1C(=O)N(Cc1nc(-c2ccccc2)no1)C1CCCCC1	-9.7*	-10	i	0.94	i	i	30%*	i	32%*	90*	0.15*
COc1ccc(S(=O)(=O)NCCSCc2cccc(C)c2)cc1Br	i	-1	i	-0.85	i	i	·	·	·	·	·
N=C1/C(=C\c2ccc(-c3ccc(C(=O)O)cc3)o2)C(=O)N=C2SC=C(c3ccccc3)N12	i	-17	i	-0.4	i	i	·	·	·	·	·
CSc1ncc(C(=O)Nc2ccccc2C)c(C)n1	i	-4	i	1.1	i	i	·	·	·	·	·
Cc1cc(C(=O)Nc2sc3c(c2C#N)CCC(C)C3)no1 (stereo not drawn)	i	-7	i	-0.29	i	i	·	·	·	·	·
COc1ccc(OCc2n(CC(=O)OC3CC(C)CCC3C(C)C)c3ccccc3[n+]2C)cc1 (stereo not drawn)	-14*	-37	i	-9.9*	10*	-10*	70%*	79%*	i	112*	i
CCN(CC)C(=O)CSc1nc2ccccc2c(=O)n1CCC(=O)NCc1ccc(F)cc1	i	-15	i	-0.46	i	i	·	·	·	·	·
O=[N+]([O-])c1ccc(O)c(-c2nc(-c3ccccc3)c(-c3cccs3)[nH]2)c1	i	-19	i	1.6	i	i	·	·	·	·	·
COc1ccccc1CNC(=O)Cn1ccsc1=N	i	-6	i	2	i	i	·	·	·	·	·
N#CC(C#N)=c1ccc2c(c1)N1C3=C(CCCC3)CC3CCCCC31N=2 (stereo not drawn)	-16*	-28	i	1.1	14*	-9.8*	67%*	i	45%*	130*	0.11*
CCC(=O)c1ccccc1OCCCN1CCC(Cc2ccccc2)CC1	i	-17	i	-5.4*	i	-10*	i	i	i	88*	0.13*
Clc1ccc(-n2cccc2CN2CCc3c([nH]c4ccccc34)C2c2ccccn2)nc1 (stereo not drawn)	-8.5*	-25	i	-0.48	i	-10*	38%*	i	25%*	125*	0.14*
Brc1cccc(OCCN2CCc3ccccc3C2)c1	i	-9	i	0.76	i	i	i	i	i	·	·
CCOc1ccc(OCCC(=O)OCC(=O)N(CC)c2c(N)n(Cc3ccccc3)c(=O)[nH]c2=O)cc1	·	·	·	·	·	i	·	·	·	·	·
CC(CCc1ccco1)NC(=O)c1cc2c(-c3ccccc3F)nn(C)c2s1 (stereo not drawn)	-8.4*	-10	i	-1.2	i	-13*	28%*	i	i	120*	0.14*
O=C(CCN1C(=O)/C(=C/c2ccccc2Cl)SC1=S)Nc1ccccc1C(=O)O	i	-26	i	-3	i	i	i	i	i	·	·
Cc1noc(C)c1COc1ccc(C(=O)OCC(=O)Nc2ccc(S(N)(=O)=O)cc2)cc1	·	·	·	·	·	i	·	·	·	·	·
c1ccc(N2CCN(c3ncnc4sc5c(c34)CCC5)CC2)cc1	-15*	-6	i	-0.27	i	i	46%*	i	44%*	119*	0.15*
O=S(Cc1cc(Oc2ccccc2)nc(-c2ccccc2)n1)c1ccccc1 (stereo not drawn)	-18*	-11	i	1.6	i	-10*	70%*	i	37%*	115*	i
Cc1cccc(C(=O)O/N=C(\c2ccccc2)c2cccnc2)c1	i	-11	i	0.28	i	-8.9*	·	·	·	102*	i
CCN(Cc1ccccc1)C(c1cccc(C#N)c1)c1nnnn1C(C)(C)C (stereo not drawn)	-14*	-1	i	-0.09	i	-9.2*	64%*	i	43%*	102*	i
O=C(c1cc(C(=O)N2CCOCC2)c2nc3ccccc3n2c1)c1cc(Cl)cc(Cl)c1O	i	-8	i	0.03	i	i	·	·	·	·	·
SMILES	KCNK9 inh	hERG protect	KCNQ1 act	Kir21 block	KCNQ1 inh	KCNK3 inh	KCNK9 inh conf	Kir2-1 spec	KCNK9 uninduced	KCNK3 inh conf	KCNK3 uninduced
C=CCn1c(C)cc(C(=O)CSc2nnc(-c3cccc(S(=O)(=O)N(CC)CC)c3)o2)c1C	i	-1	i	0.28	i	i	i	i	i	·	·
CN1CCN(NC(=O)Nc2cc(Cl)cc(Cl)c2)CC1	i	-13	i	1.9	i	i	·	·	·	·	·
COc1ccc(/C=C2/SC(c3ccc(C)cc3)=NC2=O)cc1OC	i	-6	i	-1.1	i	i	·	·	·	·	·
CSCc1cc(N(C)C)nc(SCc2ccc(Cl)c(Cl)c2)n1	-10*	0	i	-0.42	i	i	72%*	i	58%*	104*	0.15*
CC(=O)OCCC(NS(=O)(=O)OCC(Cl)(Cl)Cl)c1ccccc1 (stereo not drawn)	i	-4	i	-2.1	i	i	·	·	·	·	·
CSc1ccccc1C(=O)Nc1cc(C)cc(C)c1	i	-10	i	-1	i	i	·	·	·	·	·
O=C(c1c(F)cccc1F)N(C1CCCCC1)C1CCCCC1	-12*	-6	i	-0.25	i	-12*	68%*	i	28%*	133*	0.12*
Cc1ccc([N+](=O)[O-])c(OCCN2CCc3ccccc3C2)c1	i	0	i	1.4	i	i	i	i	i	·	·
CCOc1ccc(Nc2nc(Cc3nnc(SCC(=O)c4ccc(C)c(C)c4)o3)cs2)cc1	i	-6	i	-0.01	i	i	i	i	i	·	·
